Each structure is given as a SMILES string. The source made the active and inactive calls. The calls are words filed in the database; no cut-off is given here.

The species named for experiment [1] is Mus musculus. Description: Agonistic activity determined by its ability to inhibit the electrically evoked contraction of the mouse vas deferens (mVD); Inactive up to 10 uM. Format: functional. Put shortly:
(§1)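 Isolated mouse vas deferens, electrically stimulated; inhibition of evoked twitch contraction. Cumulative concentration-response curves up to 10 µM (highest concentration tested); potency expressed as pEC50.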

The species entered for experiment [2] is Mus musculus. Description: (§2) Agonistic activity determined by its ability to inhibit the electrically evoked contraction of the mouse vas deferens (mVD). It counts as functional, organism-based. In outline: as §1
The species named for experiment [3] is Mus musculus. The description is as §2. It counts as functional. Put shortly: as §1

As for `C[C@H](NC(=O)CNC(=O)[C@@H](NC(=O)[C@H](Cc1ccccc1)NC(=O)CNC(=O)CNC[C@@H](N)Cc1ccccc1)[C@H](C)O)C(=O)N[C@@H](CCCN=C(N)N)C(=O)N[C@@H](CCCCN)C(=O)N[C@@H](CO)C(=O)N[C@@H](C)C(=O)N[C@@H](CCCN=C(N)N)C(=O)N[C@@H](CCCCN)C(N)=O`, the “Log EC50” value in experiment [1] was “inactive”.
Consider `C[C@H](NC(=O)CNC(=O)[C@@H](NC(=O)[C@H](Cc1ccccc1)NC(=O)CNC(=O)CNC(=O)[C@@H](N)Cc1ccccc1)[C@@H](C)O)C(=O)N[C@@H](CCCNC(=N)N)C(=O)N[C@@H](CCCCN)C(=O)N[C@@H](CO)C(=O)N[C@@H](C)C(=O)N[C@@H](CCCNC(=N)N)C(=O)N[C@@H](CCCCN)C(N)=O`, for which the EC50 (commonly the concentration at which the effect is half-maximal) in experiment [2] is 14.1 nM. In addition, the maximal effect (Emax) (usually the size of the effect at its maximum, as opposed to the concentration needed) in experiment [3] worked out at 90%.

The values are drawn from ChEMBL document CHEMBL1136510, “Nociceptin/Orphanin FQ(1-13)NH2 analogues modified in the Phe1-Gly2 peptide bond” (Bioorg Med Chem Lett, 2003).
